{"source": "paper PMC5858725", "about": "(Biochemistry, 2017)", "molecules": {"B1": {"name": "Cys-less: C58A/C64M/C98A/C239T/C377A/C468S variant of CYP3A4 from codon-optimized synthetic gene (protein, UniProt P08684 2-503, looked up, variant C58A C64M C98A C239T C377A C468S)", "Cytochrome P450 3A4": "ALIPDLAMETWLLLAVSLVLLYLYGTHSHGLFKKLGIPGPTPLPFLGNILSYHKGFAMFDMEMHKKYGKVWGFYDGQQPVLAITDPDMIKTVLVKEAYSVFTNRRPFGPVGFMKSAISIAEDEEWKRLRSLLSPTFTSGKLKEMVPIIAQYGDVLVRNLRREAETGKPVTLKDVFGAYSMDVITSTSFGVNIDSLNNPQDPFVENTKKLLRFDFLDPFFLSITVFPFLIPILEVLNITVFPREVTNFLRKSVKRMKESRLEDTQKHRVDFLQLMIDSQNSKETESHKALSDLELVAQSIIFIFAGYETTSSVLSFIMYELATHPDVQQKLQEEIDAVLPNKAPPTYDTVLQMEYLDMVVNETLRLFPIAMRLERVAKKDVEINGMFIPKGVVVMIPSYALHRDPKYWTEPEKFLPERFSKKNKDNIDPYIYTPFGSGPRNCIGMRFALMNMKLALIRVLQNFSFKPSKETQIPLKLSLGGLLQPEKPVVLKVESRDGTVSGA", "modifications": "Δ3–22 truncation"}}, "key": {"[1]": {"target": "T1, Cys-less CYP3A4 (Homo sapiens, UniProt P08684, C239T/C377A/C468S/C58A/C64M/C98A)"}, "[2]": {"target": "T2, opt-WT CYP3A4 (Homo sapiens, UniProt P08684)"}, "[3]": {"tested_on": "WT CYP3A4", "experiment": "Stopped flow ligand binding kinetics, WT CYP3A4", "design": "species or system human", "details": "for Percentage of absorbance change observed during the fast kinetic phase / Percentage of absorbance change observed during the slow kinetic phase: 40 μM ligand"}, "[4]": {"target": "T2, opt-WT CYP3A4", "experiment": "Stopped flow ligand binding kinetics, opt-WT CYP3A4", "details": "for Percentage of absorbance change observed during the fast kinetic phase / Percentage of absorbance change observed during the slow kinetic phase: 40 μM ligand"}, "[5]": {"target": "T1, Cys-less CYP3A4", "experiment": "Stopped flow ligand binding kinetics, Cys-less CYP3A4", "details": "for Percentage of absorbance change observed during the fast kinetic phase / Percentage of absorbance change observed during the slow kinetic phase: 40 μM ligand"}, "[6]": {"tested_on": "WT CYP3A4", "details": "cited from earlier work"}, "[7]": {"target": "T1, Cys-less CYP3A4", "experiment": "BFC O-debenzylase activity in reconstituted system with CPR", "type": "biochemical", "details": "0.1–0.6 M phosphate pH 7.4, all studied conditions; relative to WT and opt-WT", "summary_of_the_method": "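N-terminally truncated (Δ3–22) CYP3A4 carrying C58A/C64M/C98A/C239T/C377A/C468S, co-expressed with GroESL in E. coli C41(DE3). […] Lipid-free reconstitution with rat cytochrome P450 reductase. Substrate 7-benzyloxy(4-trifluoromethyl)coumarin, O-debenzylated to a fluorescent product that is read fluorimetrically.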"}, "[8]": {"tested_on": "CPR", "experiment": "Kinetics of CYP3A4 reduction with CPR", "type": "biochemical, rat", "details": "anaerobic"}, "[9]": {"details": "2 μM CYP3A4 mixed with 40 μM ligand, 0.6 M phosphate pH 7.4"}, "[10]": {"details": "CO-saturated 0.1 M phosphate pH 7.4, 1 μM CYP3A4 and CPR, 30 μM MDZ, 100 μM NADPH"}}, "note": "Read-outs that look alike come from different tables or passages of the source.", "data": [{"molecule": "CC(C)C[C@H]1C(=O)N2CCC[C@H]2[C@]2(O)O[C@](NC(=O)[C@@H]3C=C4c5cccc6[nH]c(Br)c(c56)C[C@H]4N(C)C3)(C(C)C)C(=O)N12", "note": "[BEC, bromoergocryptine]", "values": [{"measurement": "affinity lower than WT (from Ks)", "setting": "[1]", "result": "1.5–2 fold"}, {"measurement": "Kd", "setting": "[1]; pH 7.4", "result": "450 ± 60", "unit": "nM"}, {"measurement": "affinity lower than WT (from Ks)", "setting": "[2]", "result": "1.5–2 fold"}, {"measurement": "Kd", "setting": "[2]; pH 7.4", "result": "770 ± 140", "unit": "nM"}, {"measurement": "Percentage of absorbance change observed during the fast kinetic phase", "setting": "[3]; 0.1 M phosphate pH 7.4", "result": 52, "unit": "%"}, {"measurement": "Percentage of absorbance change observed during the slow kinetic phase", "setting": "[3]; 0.1 M phosphate pH 7.4", "result": 48, "unit": "%"}, {"measurement": "Percentage of absorbance change observed during the fast kinetic phase", "setting": "[4]; 0.1 M phosphate pH 7.4", "result": 49, "unit": "%"}, {"measurement": "Percentage of absorbance change observed during the slow kinetic phase", "setting": "[4]; 0.1 M phosphate pH 7.4", "result": 51, "unit": "%"}, {"measurement": "Percentage of absorbance change observed during the fast kinetic phase", "setting": "[5]; 0.1 M phosphate pH 7.4", "result": 54, "unit": "%"}, {"measurement": "Percentage of absorbance change observed during the slow kinetic phase", "setting": "[5]; 0.1 M phosphate pH 7.4", "result": 46, "unit": "%"}, {"measurement": "Kd", "setting": "[6]; read-out: Equilibrium Titrations, Ks, determined previously", "result": 300, "unit": "nM"}]}, {"molecule": "O=c1cc(C(F)(F)F)c2ccc(OCc3ccccc3)cc2o1", "note": "[BFC, 7-benzyloxy-(4-trifluoromethyl)coumarin]", "values": [{"measurement": "BFC oxidation (debenzylation) by Cys-less CYP3A4, faster than WT and opt-WT", "setting": "[7]", "result": "6–8 fold"}]}, {"molecule": "Cc1ncc2n1-c1ccc(Cl)cc1C(c1ccccc1F)=NC2", "note": "[MDZ, midazolam]", "values": [{"measurement": "Ligand Binding Kinetics, kfast", "setting": "[3]; [9]", "result": "3.4 ± 0.3", "unit": "s⁻¹"}, {"measurement": "Ligand Binding Kinetics, kslow", "setting": "[3]; [9]", "result": "0.23 ± 0.04", "unit": "s⁻¹"}, {"measurement": "Percentage of absorbance change observed during the fast kinetic phase", "setting": "[3]; 0.1 M phosphate pH 7.4", "result": 70, "unit": "%"}, {"measurement": "Percentage of absorbance change observed during the slow kinetic phase", "setting": "[3]; 0.1 M phosphate pH 7.4", "result": 30, "unit": "%"}, {"measurement": "Percentage of absorbance change observed during the fast kinetic phase", "setting": "[3]; 0.6 M phosphate pH 7.4", "result": 82, "unit": "%"}, {"measurement": "Percentage of absorbance change observed during the slow kinetic phase", "setting": "[3]; 0.6 M phosphate pH 7.4", "result": 18, "unit": "%"}, {"measurement": "Ligand Binding Kinetics, kfast", "setting": "[4]; [9]", "result": "0.26 ± 0.03", "unit": "s⁻¹"}, {"measurement": "Ligand Binding Kinetics, kslow", "setting": "[4]; [9]", "result": "0.027 ± 0.004", "unit": "s⁻¹"}, {"measurement": "Percentage of absorbance change observed during the fast kinetic phase", "setting": "[4]; 0.1 M phosphate pH 7.4", "result": 43, "unit": "%"}, {"measurement": "Percentage of absorbance change observed during the slow kinetic phase", "setting": "[4]; 0.1 M phosphate pH 7.4", "result": 57, "unit": "%"}, {"measurement": "Percentage of absorbance change observed during the fast kinetic phase", "setting": "[4]; 0.6 M phosphate pH 7.4", "result": 49, "unit": "%"}, {"measurement": "Percentage of absorbance change observed during the slow kinetic phase", "setting": "[4]; 0.6 M phosphate pH 7.4", "result": 51, "unit": "%"}, {"measurement": "Ligand Binding Kinetics, kfast", "setting": "[5]; [9]", "result": "0.27 ± 0.02", "unit": "s⁻¹"}, {"measurement": "Ligand Binding Kinetics, kslow", "setting": "[5]; [9]", "result": "0.036 ± 0.003", "unit": "s⁻¹"}, {"measurement": "Percentage of absorbance change observed during the fast kinetic phase", "setting": "[5]; 0.1 M phosphate pH 7.4", "result": 40, "unit": "%"}, {"measurement": "Percentage of absorbance change observed during the slow kinetic phase", "setting": "[5]; 0.1 M phosphate pH 7.4", "result": 60, "unit": "%"}, {"measurement": "Percentage of absorbance change observed during the fast kinetic phase", "setting": "[5]; 0.6 M phosphate pH 7.4", "result": 43, "unit": "%"}, {"measurement": "Percentage of absorbance change observed during the slow kinetic phase", "setting": "[5]; 0.6 M phosphate pH 7.4", "result": 57, "unit": "%"}, {"measurement": "Kd", "setting": "[6]; read-out: Equilibrium Titrations, Ks, 0.1 M phosphate, determined previously", "result": 4800, "unit": "nM"}, {"measurement": "Kd", "setting": "[6]; read-out: Equilibrium Titrations, Ks, 0.6 M phosphate, determined previously", "result": 1800, "unit": "nM"}]}, {"molecule": "CC(C)c1nc(CN(C)C(=O)N[C@H](C(=O)N[C@@H](Cc2ccccc2)C[C@H](O)[C@H](Cc2ccccc2)NC(=O)OCc2cncs2)C(C)C)cs1", "note": "[RIT, ritonavir]", "values": [{"measurement": "Percentage of absorbance change observed during the fast kinetic phase", "setting": "[3]; 0.1 M phosphate pH 7.4", "result": 70, "unit": "%"}, {"measurement": "Percentage of absorbance change observed during the slow kinetic phase", "setting": "[3]; 0.1 M phosphate pH 7.4", "result": 30, "unit": "%"}]}, {"molecule": "B1", "values": [{"measurement": "First Electron Transfer from CPR, kfast", "setting": "[8]; [10]", "result": "1.22 ± 0.03", "unit": "min⁻¹"}, {"measurement": "First Electron Transfer from CPR, kslow", "setting": "[8]; [10]", "result": "0.22 ± 0.02", "unit": "min⁻¹"}, {"measurement": "First Electron Transfer from CPR, percentage of absorbance change in the fast phase", "setting": "[8]; CO-saturated 0.1 M phosphate pH 7.4, 30 μM MDZ", "result": 64, "unit": "%"}]}]}
